From ChEMBL document CHEMBL1268931, “Tailored α-methylene-γ-butyrolactones and their effects on growth suppression in pancreatic carcinoma cells” (Bioorg Med Chem Lett, 2010)

Key:
[1] = tested on: BXPC-3; test: Cytotoxicity against human BxPC3 cells assessed as cell growth at 10 uM after 72 hrs by MTT assay relative to untreated control; type: functional; conditions: BXPC-3, 72 h, read-out: Activity
Procedure, shortened: (§1)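 After 72 h of exposure, growth was read with MTS (CellTiter 96 AQueous One) colorimetric reagent as percent of control-treated cells (100%). Mean of at least two independent experiments run in triplicate.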

[2] = tested on: MIA PaCa-2; test: Cytotoxicity against human MIAPaCa2 cells assessed as cell growth at 10 uM after 72 hrs by MTT assay relative to untreated control; type: functional; conditions: MIA PaCa-2, 72 h, read-out: Activity; procedure, shortened: as §1
[3] = tested on: PANC-1; test: Cytotoxicity against human PANC1 cells assessed as cell growth at 10 uM after 72 hrs by MTT assay relative to untreated control; type: functional; conditions: PANC-1, 72 h, read-out: Activity; procedure, shortened: as §1
[4] = tested on: BXPC-3; test: Cytotoxicity against human BxPC3 cells assessed as cell growth at 1 uM after 72 hrs by MTT assay relative to untreated control; type: functional; conditions: BXPC-3, 72 h, read-out: Activity; procedure, shortened: as §1
[5] = tested on: MIA PaCa-2; test: Cytotoxicity against human MIAPaCa2 cells assessed as cell growth at 1 uM after 72 hrs by MTT assay relative to untreated control; type: functional; conditions: MIA PaCa-2, 72 h, read-out: Activity; procedure, shortened: as §1
[6] = tested on: PANC-1; test: Cytotoxicity against human PANC1 cells assessed as cell growth at 1 uM after 72 hrs by MTT assay relative to untreated control; type: functional; conditions: PANC-1, 72 h, read-out: Activity; procedure, shortened: as §1
[7] = Toxicity against human normal Hematopoietic Progenitor Cells isolated from human cord blood at 1 uM after 18 hrs by MTT assay relative to untreated control

C=C1C(=O)OCC1c1ccccc1 (stereo not given)
growth at 10 µM [1]: 40%
growth at 10 µM [2]: 14%
growth at 10 µM [3]: 31%

C=C1C(=O)O[C@@H]2C3O[C@]3(C)CC/C=C(\C)CC[C@@H]12 (stereo not given in full)
growth at 1 µM [4]: 92%
growth at 10 µM [1]: 6%
growth at 1 µM [5]: 78%
growth at 10 µM [2]: 3%
growth at 1 µM [6]: 132%
growth at 10 µM [3]: 12%

C=C1CC(c2ccccc2)OC1=O (stereo not given)
growth at 10 µM [1]: 136%
growth at 10 µM [2]: 106%
growth at 10 µM [3]: 135%

C=C1C(=O)O[C@@H](C2CCCCC2)[C@H]1c1ccccc1 (relative stereo)
growth at 10 µM [1]: 95%
growth at 10 µM [2]: 81%
growth at 10 µM [3]: 104%

C=C1C(=O)O[C@@H](c2ccccc2)[C@H]1C (relative stereo)
growth at 1 µM [4]: 98%
growth at 10 µM [1]: 41%
growth at 1 µM [5]: 114%
growth at 10 µM [2]: 14%
growth at 1 µM [6]: 143%
growth at 10 µM [3]: 62%

C=C1C(=O)O[C@@H](C(C)C)[C@H]1C (relative stereo)
growth at 10 µM [1]: 153%
growth at 10 µM [2]: 143%
growth at 10 µM [3]: 119%

C=C1C(=O)O[C@@H](c2ccc(OC)cc2)[C@H]1C (relative stereo)
growth at 1 µM [4]: 128%
growth at 10 µM [1]: 13%
growth at 1 µM [5]: 109%
growth at 10 µM [2]: 9%
growth at 1 µM [6]: 130%
growth at 10 µM [3]: 32%

C=C1C(=O)O[C@@H](c2c(F)c(F)c(F)c(F)c2F)[C@H]1C (relative stereo)
growth at 1 µM [4]: 98%
growth at 10 µM [1]: 89%
growth at 1 µM [5]: 120%
growth at 10 µM [2]: 53%
growth at 1 µM [6]: 86%
growth at 10 µM [3]: 70%

C/C=C1\C(=O)O[C@H](c2ccc(OC)cc2)[C@H]1C (relative stereo)
growth at 10 µM [1]: 179%
growth at 10 µM [2]: 124%
growth at 10 µM [3]: 139%

C/C=C1\C(=O)O[C@@H](c2ccc([N+](=O)[O-])cc2)[C@H]1C (relative stereo)
growth at 10 µM [1]: 117%
growth at 10 µM [2]: 110%
growth at 10 µM [3]: 106%

C=C1C(=O)O[C@H](c2ccc3ccccc3c2)[C@H]1C (relative stereo)
growth at 1 µM [4]: 113%
growth at 10 µM [1]: 27%
growth at 1 µM [5]: 74%
growth at 10 µM [2]: 4%
growth at 1 µM [6]: 139%
growth at 10 µM [3]: 22%

C=C1C(=O)O[C@@H](c2ccccc2)[C@H]1c1ccccc1 (relative stereo)
growth at 1 µM [4]: 51%
growth at 10 µM [1]: 8%
growth at 1 µM [5]: 32%
growth at 10 µM [2]: 3%
growth at 1 µM [6]: 108%
growth at 10 µM [3]: 38%

C=C1C(=O)O[C@H](c2ccccc2)[C@H]1c1ccccc1 (relative stereo)
growth at 1 µM [4]: 86%
growth at 10 µM [1]: 1%
growth at 1 µM [5]: 30%
growth at 10 µM [2]: 1%
growth at 1 µM [6]: 116%
growth at 10 µM [3]: 1%
Activity [7]: Non-toxic

C=C1C(=O)O[C@H](c2ccc(C)cc2)[C@H]1c1ccccc1 (relative stereo)
growth at 1 µM [4]: 67%
growth at 10 µM [1]: 0%
growth at 1 µM [5]: 26%
growth at 10 µM [2]: 2%
growth at 1 µM [6]: 105%
growth at 10 µM [3]: 0%
Activity [7]: Non-toxic

C=C1C(=O)O[C@H](c2ccc(OC)cc2)[C@H]1c1ccccc1 (relative stereo)
growth at 1 µM [4]: 73%
growth at 10 µM [1]: 0%
growth at 1 µM [5]: 54%
growth at 10 µM [2]: 0%
growth at 1 µM [6]: 80%
growth at 10 µM [3]: 0%

C=C1C(=O)O[C@H](c2ccc(C(F)(F)F)cc2)[C@H]1c1ccccc1 (relative stereo)
growth at 1 µM [4]: 138%
growth at 10 µM [1]: 13%
growth at 1 µM [5]: 142%
growth at 10 µM [2]: 5%
growth at 1 µM [6]: 152%
growth at 10 µM [3]: 33%

C=C1C(=O)O[C@@H](c2ccc3ccccc3c2)[C@H]1c1ccccc1 (relative stereo)
growth at 1 µM [4]: 104%
growth at 10 µM [1]: 1%
growth at 1 µM [5]: 125%
growth at 10 µM [2]: 6%
growth at 1 µM [6]: 98%
growth at 10 µM [3]: 33%

C=C1C(=O)O[C@H](c2ccc3ccccc3c2)[C@H]1c1ccccc1 (relative stereo)
growth at 1 µM [4]: 60%
growth at 10 µM [1]: 1%
growth at 1 µM [5]: 29%
growth at 10 µM [2]: 3%
growth at 1 µM [6]: 53%
growth at 10 µM [3]: 13%
Activity [7]: Non-toxic

C/C1=C\CC[C@@]2(C)O[C@@H]2[C@H]2OC(=O)C(CN(C)C)[C@@H]2CC1 (stereo not given in full) [DIMETHYLAMINOPARTHENOLIDE]
growth at 1 µM [4]: 92%
growth at 10 µM [1]: 7%
growth at 1 µM [5]: 73%
growth at 10 µM [2]: 2%
growth at 1 µM [6]: 117%
growth at 10 µM [3]: 17%
Activity [7]: Non-toxic
